Compound activity as filed in PubChem.
NALP1 yeast inh – NALP1 inhibition | inhibition, % at 10 µM | 0.61% of 280,000 active | S. cerevisiae NALP1/ASC/caspase-1 growth, X-gal OD620, 72 h; in the data active = inhibition mostly above about 24%, no sharp cut-off; inactive = mostly below about 32%
VIM-2 inhibitor – inhibitors of Pseudomonas aeruginosa VIM-2 metallo-beta-lactamase. purified VIM-2, nitrocefin hydrolysis, epi-absorbance fluorescence. inhibition, % at 5.6 µM. 0.89% of 290,000 active;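 active = inhibition above the mean of all tested compounds plus 3 SD, cutoff set per screening run, cut at about 7.5% in these data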;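 also: red hydrolysis product quenches plate fluorescence so inhibitors raise well fluorescence; 0% = enzyme with DMSO and 100% = DMSO without enzyme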
PolyA inh – blocks polyadenylation in yeast reporter cells; S. cerevisiae SKY197-pL101 polyadenylation reporter, beta-gal luminescence; efflux-impaired pdr1/pdr3 knockout yeast; score 100 = 6 SD above DMSO; AID 1875; 0.02% of 300,000 active; activity score, % at 12 µM;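 active = lowest replicate activity score at least 50, where 100 means six control SD above control mean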;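 also: yeast exposed to compound for 9 h at 30 °C; higher score means more reporter readthrough which indicates perturbed polyadenylation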
IMP-1 inhibitor – inhibitors of Pseudomonas aeruginosa IMP-1 metallo-beta-lactamase; inhibition, % at 5.6 µM; purified IMP-1, nitrocefin hydrolysis, epi-absorbance fluorescence; AID 1556; 0.45% of 290,000 active;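 active = inhibition above the mean plus 3 SD of all compounds in the same screening run, cut at about 4.5% in these data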;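 also: 0% = IMP-1 with DMSO and 100% = DMSO wells lacking enzyme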
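Test system: recombinant IMP-1 enzyme, purified / Medium: HEPES buffer pH 7.1 with ZnSO4 and Brij 35 / Doses: single dose, 5.6 µM / Times: 25 °C, 15 min preincubation, 25 min reaction / Detection: Epi-absorbance via hydrolysed-nitrocefin quenching of white-plate fluorescence, 480/530 nm, EDTA stop / Evaluation: percent inhibition from optical density relative to buffer-blank wells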
NLRP3 yeast inh – blocks the NALP3 inflammasome reconstituted in yeast. Yeast reconstituted NLRP3/ASC/caspase-1, beta-gal luminescence, 24 h. AID 2825. inhibition, % at 10 µM. 0.39% of 330,000 active;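 active = inhibition of 50% or more; inactive = inhibition below 50%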;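 also: plate controls were induced DMSO wells for no effect and uninduced yeast grown without galactose for full effect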
Mot1-301 SUMO – inhibitors of SUMOylation pathway: yeast Mot1-301 growth rescue; S. cerevisiae Mot1-301 growth rescue, ATP luminescence, 38.5C; percent above DMSO median, 100 means doubled; growth rescue, % at 18.8 µM; 1% of 320,000 active;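 active = every valid replicate shows activation above 250% relative to neutral control wells; inactive = the rest, any valid replicate at or below 250%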;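 also: OY570 slx delta 5 strain wells were the positive control but not used for scaling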
Yeast Mot1 SUMO – yeast SUMO pathway inhibition in dose response | shares compounds with Mot1-301 SUMO | S. cerevisiae Mot1-301 galactose growth, ATP luminescence, 24 h; -100 = growth of slx-deleted rescue strain | growth activity, percent, % at 42 µM | 2,300 tested, under 10 active | AID 493004;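 active = Signal drops as the depositor expects, and the fitted half-maximal dose is no more than ten times the top valid tested dose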;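 also: more negative values mean stronger growth rescue toward the control strain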
An asterisk follows results filed as active; u = inconclusive; x = no result shown; + = active, no number; [ ] = remark or other dose. An excerpt weighted towards active compounds, which were near 2.9% of everything screened.

SMILES | NALP1 yeast inh | VIM-2 inhibitor | PolyA inh | IMP-1 inhibitor | NLRP3 yeast inh | Mot1-301 SUMO | Yeast Mot1 SUMO
O=c1cnc2ccccc2n1Cc1ccccc1C(F)(F)F | 29 | 0 | 15 | -1 | 1 | 515* | 0
CCCCn1c(N)c(N(CC)C(=O)c2c(CC)noc2C)c(=O)[nH]c1=O | x | x | 11 | x | 5 | 4 | x
COc1cc(C(=O)NCCC2=CCCCC2)ccc1OC1CCN(C(C)=O)CC1 | 7 | -1 | u | -2 | 12 | 547* | 1
Cc1c(CC(=O)O)c(=O)oc2cc3occ(-c4ccccc4)c3cc12 | 2 | -5 | 4 | 0 | 13 | 372 | x
O=C(CCCN1C(=O)/C(=C/c2cccc(Br)c2)SC1=S)NCCCN1CCOCC1 | -6 | 2 | 16 | -2 | 26 | -17 | x
CC(OC(=O)CCC(=O)c1ccc(F)cc1)C(=O)NC1CCCCC1C (stereo unspecified) | -1 | -1 | 8 | -2 | 18 | -7 | x
NS(=O)(=O)c1ccc(NC(=O)Nc2ccc(Cl)cc2)cc1 | -2 | -5 | 3 | -2 | 17 | -9 | x
COc1ccc(NC2CCCN(C(=O)CCc3scnc3C)C2)cc1 (stereo unspecified) | 10 | 0 | -13 | -1 | 10 | 439* | 0
COc1c(C(=O)Nc2ccc(Br)cn2)ccc2ccccc12 | 20 | -4 | -30 | -3 | 28 | 1 | x
O=C(NC1CCCCC1)C(c1ccncc1)N(Cc1ccc2c(c1)OCO2)C(=O)C(F)(F)F (stereo unspecified) | -2 | -1 | 11 | -3 | 14 | 577* | 0
Oc1cccc(/C=N/N2CCN(c3ccccn3)CC2)c1 | 7 | 0 | 3 | -2 | 14 | 547* | 0[21 µM]
CCCCn1c(SCC(=O)Nc2cc(C)on2)nnc1-c1ccco1 | 0 | -4 | 6 | -1 | -2 | 527* | 0
O=C(CS(=O)c1cccc(C(F)(F)F)c1)Nc1ccccc1Cl (stereo unspecified) | -5 | -3 | -6 | -2 | 9 | x | x
Cc1ccc(-c2nnc(SCC#N)n2N)cc1 | 13 | -1 | -5 | -1 | 11 | + | 0
COc1cccc(CN(C)C(=O)C2CCC(=O)N(Cc3cccc(F)c3)C2)c1 (stereo unspecified) | -7 | -1 | 31 | -1 | 6 | 722* | -1
CCOC(=O)c1ccc(NS(=O)(=O)c2c(C)nc3sccn3c2=O)cc1 | 6 | -1 | -13 | -1 | 17 | 2 | x
O=C1CCc2cc(S(=O)(=O)N3CCC(C(=O)NC4CCCC4)CC3)ccc2N1 | -8 | -5 | -5 | -3 | -12 | 518* | 0
COCCCn1c(C)csc1=Nc1cccnc1 | 27 | -4 | -4 | -3 | 7 | -5 | x
CCC(C)C(=O)Nc1nnc(CCc2ccccc2)s1 (stereo unspecified) | 18 | 2 | 4 | -1 | 22 | 36 | x
CCOc1ncccc1C(=O)Nc1cc2c(cc1Br)OCCO2 | x | x | x | x | 18 | -1 | x
CCOC1(OCC)C(c2ccc(Cl)cc2)C(C#N)(C#N)C1(OCC)OCC (stereo unspecified) | x | 0 | -19 | -2 | -3 | 495* | -1
CCOc1ccc2[nH]c(=O)c(CN(Cc3ccco3)Cc3nnnn3Cc3ccccc3)cc2c1 | 13 | -2 | 20 | -4 | 15 | 132 | x
N#Cc1cn(-c2ccccc2)nc1-c1ccc2c(c1)OCCO2 | -12 | 0 | 7 | -2 | 5 | -18 | x
CC1Cc2cc(S(=O)(=O)N3CCC(C(=O)N(C)Cc4ccccc4)CC3)ccc2N1C(=O)C1CC1 (stereo unspecified) | -1 | 0 | -9 | -1 | 3 | 5 | x
Clc1ccccc1-c1ccc2ncnc(NCc3cccs3)c2c1 | x | x | x | x | 17 | 411* | -3
SMILES | NALP1 yeast inh | VIM-2 inhibitor | PolyA inh | IMP-1 inhibitor | NLRP3 yeast inh | Mot1-301 SUMO | Yeast Mot1 SUMO
NS(=O)(=O)c1ccc(CCNC(=O)CN2CCN(c3ccc(F)cc3)CC2)cc1 | 18 | 0 | 20 | -4 | -7 | 650* | 1
O=C(CN1CCN(Cc2ccc(Cl)cc2)CC1)N/N=C/c1ccncc1 | 20 | -5 | -5 | -2 | 4 | 374* | 0
O=C(Nc1ccc2c(c1)oc1ccccc12)c1ccncc1 | 13 | -3 | 31 | -2 | 40 | 19 | x
O=C(CSc1nnc(COc2ccccc2Cl)o1)NC(=O)NC1CCCC1 | 6 | -4 | -1 | -6 | 16 | 392* | 0
CCn1ncc(Br)c1C(=O)Nc1ccc(OC(F)(F)F)cc1 | 2 | -1 | -20 | -2 | 33 | 451* | -1
COc1cccc(NC(=O)CN(C)C(=O)c2ccc3[nH]c4c(c3c2)CC(C)CC4)c1 (stereo unspecified) | x | x | x | x | 12 | x | x
Cc1csc(NC(=O)CCC(=O)N(CC(=O)NC2CCCCC2)c2ccccc2)n1 | 0 | 0 | 10 | -2 | 2 | -5 | x
Clc1ccc(CN(Cc2ccccc2)C(c2cccs2)c2nnnn2C2CCCC2)cc1 (stereo unspecified) | -1 | -2 | -4 | -1 | 10 | 657* | 1
CN(C(=O)COc1cc(=O)n(C)c2ccccc12)c1ccc(Cl)cc1 | -35 | 0 | -16 | -1 | 3 | 447* | 0
Cc1ccnc(N2CCN(c3cc(C)c(C#N)c4nc5ccccc5n34)CC2)c1 | x | -1 | 16 | -3 | 6 | 4 | x
COCCN(Cc1ccco1)C(=O)C1CCCN(c2ncnc3c2nc2n3CCCCC2)C1 (stereo unspecified) | -24 | -2 | 0 | -2 | -5 | 0 | x
Cc1cc(=O)n2nc(N3CCC(C(=O)NCc4ccccc4)CC3)sc2n1 | -4 | -3 | 11 | -4 | 1 | 92 | x
CN1CCN(c2ccccc2NC(=O)c2ccc(N3CCCCC3)c([N+](=O)[O-])c2)CC1 | 26 | -1 | 12 | 0 | 40 | 22 | x
CC1CCN(c2nc(/C=C/c3ccccc3)nc3ccccc23)CC1 | 43 | -2 | -15 | 0 | 25 | 186 | x
COc1ccc(/C=N/NC(=O)c2c(C)nc3ccccn23)cc1[N+](=O)[O-] | -4 | -4 | 1 | -2 | 17 | 569* | 0
CC(C)NC(=O)NC(=O)CSc1nnc(COc2ccccc2Cl)o1 | 29 | -1 | -1 | -3 | 7 | -3 | x
O=C(Nc1ccsc1C(=O)O)c1cccc(C(F)(F)F)c1 | 8 | -1 | 17 | 0 | 5 | 968* | 0
Cc1cnc(=O)[nH]c1SCC(=O)c1ccc(F)cc1 | 24 | -1 | -6 | 0 | 7 | 436* | 0
O=C(NC1CC1)c1cc(OCC(F)(F)F)ccc1OCC(F)(F)F | 17 | 0 | 5 | -1 | 14 | -11 | x
Cc1ccc(NS(=O)(=O)c2ccc(NC(=O)c3ccccc3C(=O)O)cc2)cc1C | x | x | -18 | x | 2 | -14 | x
